Results on one molecule are retold here after ChEMBL document CHEMBL2203116, “Synthesis and evaluation of novel carbon-11 labeled oxopurine analogues for positron emission tomography imaging of translocator protein (18 kDa) in peripheral organs” (J Med Chem, 2011).

Common to all, as to type: ADME, organism-based
Data set [1] relates to Lung. Put plainly: Drug uptake in Sprague-Dawley rat lung at 0.15 nmol, iv pretreated with unlabeled (R)-PK11195 by PET scanning. The note with it: in vivo. In outline:
(§1)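 Male Sprague-Dawley rats (6–8 weeks old), isoflurane-anesthetized, prone. ROIs on lung, heart, kidney, liver, small intestine and cardiac blood pool. Uptake decay-corrected to injection time and expressed as SUV (body-weight normalized). n = 4, mean ± SD.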

Data set [2] relates to Kidney. The data set can be described thus: Drug uptake in Sprague-Dawley rat kidney at 0.15 nmol, iv pretreated with unlabeled (R)-PK11195 by PET scanning. The note with it: in vivo. In a few lines:
as §1

In data set [3] the test system is Lung. Put plainly: Drug uptake in Sprague-Dawley rat lung at 0.15 nmol, iv pretreated with unlabeled AC-5216 by PET scanning. The note with it: in vivo. In a few lines:
as §1

A short description of data set [4]: Metabolic stability in Sprague-Dawley rat heart assessed as unchanged compound at 0.32 nmol, iv after 30 mins by analytical radio- HPLC. The note with it: read-out: Stability. In outline:
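Rats (n = 3) given radioligand iv (37 MBq/100 μL, 0.32 nmol) and killed at 30 min. Heart and kidney homogenized in ice-cold MeCN/H2O 4/6, centrifuged 15000 rpm for 1 min at 4 °C. Supernatant run on analytical radio-HPLC (C18, MeCN/H2O 4/6). Percent parent = parent peak area over total peak areas, decay-corrected. Mean ± SD.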

Data set [5] concerns Heart. The data set can be described thus: Biodistribution in LPS-treated Sprague-Dawley rat heart at 0.19 nmol, iv by gamma counting. The note with it: in vivo. In a few lines:
(§2)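 Male Sprague-Dawley rats were given intratracheal LPS (E. coli O127:B8, 5.0 mg/kg in 50 μL saline) or 50 μL saline vehicle 24 h before tracer. [11C]Radioligand (16 MBq/200 μL, 0.19 nmol) in saline was injected via the tail vein. Rats were killed at 30 min (n = 4 per group). Tissues were weighed and gamma-counted, expressed as decay-corrected %ID/g.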

Data set [6] concerns Kidney. Put plainly: Biodistribution in LPS-treated Sprague-Dawley rat kidney at 0.19 nmol, iv by gamma counting. The note with it: in vivo. In a few lines: as §2
Data set [7] concerns Blood. The data set can be described thus: Biodistribution in Sprague-Dawley rat blood at 0.19 nmol, iv by gamma counting. The note with it: in vivo. In outline: as §2
A further data set has as its system Brain. The data set can be described thus: Biodistribution in Sprague-Dawley rat brain at 0.19 nmol, iv by gamma counting. The note with it: in vivo. In outline: as §2
Data set [8] concerns Heart. Put plainly: Biodistribution in Sprague-Dawley rat heart at 0.19 nmol, iv by gamma counting. The note with it: in vivo. In outline:
as §2

Data set [9] relates to Liver. Put plainly: Biodistribution in Sprague-Dawley rat liver at 0.19 nmol, iv by gamma counting. The note with it: in vivo. In a few lines:
as §2

For data set [10], the system named is Kidney. The data set can be described thus: Biodistribution in Sprague-Dawley rat kidney at 0.19 nmol, iv by gamma counting. The note with it: in vivo. In outline: as §2
For another data set, the system named is Spleen. The data set can be described thus: Biodistribution in Sprague-Dawley rat spleen at 0.19 nmol, iv by gamma counting. The note with it: in vivo. In outline: as §2
Another data set concerns Muscle tissue. Put plainly: Biodistribution in Sprague-Dawley rat muscle at 0.19 nmol, iv by gamma counting. The note with it: in vivo. In outline: as §2
Data set [11] concerns Blood. Put plainly: Drug uptake in Sprague-Dawley rat cardiac blood pool at 0.15 nmol, iv after 27.5 mins by PET scanning. The note with it: in vivo. In a few lines:
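Isoflurane-anesthetized male Sprague-Dawley rats lay prone and received an iv bolus of [11C]radioligand in 200 μL. 3D list-mode emission scans ran 30 min from injection. Regions of interest were drawn on the organs and cardiac blood pool. Uptake was decay-corrected to injection time and expressed as SUV (normalized to injected radioactivity and body weight). Values are mean of n = 4.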

Data set [12] concerns Lung. Put plainly: Drug uptake in Sprague-Dawley rat lung at 0.15 nmol, iv after 30 mins by PET scanning. The note with it: in vivo, 0.5 h. In outline: as §1
Data set [13] has as its system Liver. Put plainly: Drug uptake in Sprague-Dawley rat liver at 0.15 nmol, iv after 2 mins by PET scanning. The note with it: in vivo. In a few lines:
as §1

For data set [14], the system named is Kidney. Put plainly: Drug uptake in Sprague-Dawley rat kidney at 0.15 nmol, iv after 27.5 mins by PET scanning. The note with it: in vivo. In outline:
as §1

On to `CCN(Cc1ccncc1)C(=O)Cn1c(=O)n([11CH3])c2cnc(-c3ccccc3)nc21`, for which the Drug uptake result is recorded as “Not Active” in the data set on Lung [1]; “Not Active” in the data set with Kidney [2]; “Not Active” with Lung [3]; 2.17 % ID/g in the data set on Heart [5]; 1.97 % ID/g in the data set with Kidney [6]; 0.06 % ID/g in the data set on Blood [7]. Moreover, the Drug uptake was 0.02 % ID/g in the data set on Brain; 2.1 % ID/g in the data set with Heart [8]; 0.53 % ID/g in the data set with Liver [9]; 1.78 % ID/g in the data set on Kidney [10]; 1.88 % ID/g in the data set on Spleen; 0.11 % ID/g with Muscle tissue. Moreover, the Drug uptake entry in the data set on Lung [12] was “Active”. Besides, the remaining at 0.5 h in data set [4] was found to be 93.8%. In addition, the SUV amounted to 0.4 in the data set with Blood [11], 1.6 with Liver [13] and 1 in the data set with Kidney [14].
